{"source": "ChEMBL document CHEMBL4190388", "about": "“Discovery and Optimization of Indolyl-Containing 4-Hydroxy-2-Pyridone Type II DNA Topoisomerase Inhibitors Active against Multidrug Resistant Gram-negative Bacteria” (J Med Chem, 2018)", "key": {"[1]": {"test": "Oral bioavailability in CD1 mouse plasma by LC-MS/MS analysis", "assay_type": "ADME, organism-based"}, "[2]": {"test": "Fraction unbound in mouse plasma at 1 uM by equilibrium dialysis method", "assay_type": "ADME, cell-free"}, "Acinetobacter baumannii [3]": {"test_system": "Acinetobacter baumannii", "test": "Antibacterial activity against wild type Acinetobacter baumannii ATCC BAA-747 by CLSI M100-S17 protocol based method", "assay_type": "functional"}, "Klebsiella pneumoniae": {"test_system": "Klebsiella pneumoniae", "test": "Antibacterial activity against wild type Klebsiella pneumoniae ATCC 35657 by CLSI M100-S17 protocol based method", "assay_type": "functional"}, "Mus musculus [4]": {"test_system": "Mus musculus", "test": "Volume of distribution at steady state in CD1 mouse plasma at 10 mg/kg, iv by LC-MS/MS analysis", "assay_type": "ADME, organism-based", "details": "in vivo"}, "Acinetobacter baumannii [5]": {"test_system": "Acinetobacter baumannii", "test": "Antibacterial activity against fluoroquinolone resistant Acinetobacter baumannii isolate MMX2240 by CLSI M100-S17 protocol based method", "assay_type": "functional"}, "Escherichia coli [6]": {"test_system": "Escherichia coli", "test": "Antibacterial activity against wild type Escherichia coli ATCC 25922 in presence of HSA by CLSI M100-S17 protocol based method", "assay_type": "functional"}, "Escherichia coli [7]": {"test_system": "Escherichia coli", "test": "Selectivity ratio of MIC for wild type Escherichia coli ATCC 25922 in presence of HSA to MIC for wild type Escherichia coli ATCC 25922", "assay_type": "functional"}, "Mus musculus [8]": {"test_system": "Mus musculus", "test": "Terminal half life in CD1 mouse plasma at 10 mg/kg, iv by LC-MS/MS analysis", "assay_type": "ADME, organism-based", "details": "in vivo"}, "Escherichia coli [9]": {"test_system": "Escherichia coli", "test": "Antibacterial activity against wild type Escherichia coli ATCC 25922 by CLSI M100-S17 protocol based method", "assay_type": "functional"}, "Escherichia coli [10]": {"test_system": "Escherichia coli", "test": "Antibacterial activity against fluoroquinolone resistant Escherichia coli SKM18 by CLSI M100-S17 protocol based method", "assay_type": "functional"}, "Mus musculus [11]": {"test_system": "Mus musculus", "test": "AUC (0 to 24 hrs) in CD1 mouse plasma at 10 mg/kg, iv by LC-MS/MS analysis", "assay_type": "ADME, organism-based", "set-up": "time < 24 hr, dose 10 mg/kg, route intravenous", "details": "in vivo", "method_in_brief": "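CD-1 mice given a single 10 mg/kg iv dose (n = 3), in either 10% DMSO plus 1% Tween 80 in pH 8.0 phosphate buffer or 20% (2-hydroxypropyl)-β-cyclodextrin in pH 4.0 citrate buffer; plasma exposure measured.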"}, "Acinetobacter baumannii [12]": {"test_system": "Acinetobacter baumannii", "test": "Antibacterial activity against beta-lactam resistant Acinetobacter baumannii by broth microdilution method", "assay_type": "functional", "details": "Acinetobacter baumannii", "method_in_brief": "(§1)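 MICs were determined by CLSI broth methods, except that organisms were grown in brain–heart–infusion medium. The panel comprised wild-type and resistant E. coli and A. baumannii strains, including 12 strains whose details are given by reference.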"}, "Escherichia coli [13]": {"test_system": "Escherichia coli", "test": "Antibacterial activity against quinolone resistance Escherichia coli isolate ELZ4251 harboring gyrA/parC mutant by CLSI M100-S17 protocol based method", "assay_type": "functional"}, "Acinetobacter baumannii [14]": {"test_system": "Acinetobacter baumannii", "test": "Antibacterial activity against quinolone resistant Acinetobacter baumannii by broth microdilution method", "assay_type": "functional", "details": "Acinetobacter baumannii", "method_in_brief": "as §1"}, "Escherichia coli [15]": {"test_system": "Escherichia coli", "test": "Antibacterial activity against aminoglycoside resistant Escherichia coli by broth microdilution method", "assay_type": "functional", "details": "Escherichia coli", "method_in_brief": "as §1"}, "Escherichia coli [16]": {"test_system": "Escherichia coli", "test": "Antibacterial activity against quinolone resistant Escherichia coli by broth microdilution method", "assay_type": "functional", "details": "Escherichia coli", "method_in_brief": "as §1"}, "Acinetobacter baumannii [17]": {"test_system": "Acinetobacter baumannii", "test": "Antibacterial activity against multidrug resistant Acinetobacter baumannii by broth microdilution method", "assay_type": "functional", "details": "Acinetobacter baumannii", "method_in_brief": "as §1"}, "Escherichia coli [18]": {"test_system": "Escherichia coli", "test": "Antibacterial activity against wild type Escherichia coli by broth microdilution method", "assay_type": "functional", "method_in_brief": "as §1"}, "Acinetobacter baumannii [19]": {"test_system": "Acinetobacter baumannii", "test": "Antibacterial activity against aminoglycoside resistant Acinetobacter baumannii by broth microdilution method", "assay_type": "functional", "details": "Acinetobacter baumannii", "method_in_brief": "as §1"}, "Acinetobacter baumannii [20]": {"test_system": "Acinetobacter baumannii", "test": "Antibacterial activity against carbapenem resistant Acinetobacter baumannii by broth microdilution method", "assay_type": "functional", "details": "Acinetobacter baumannii", "method_in_brief": "as §1"}, "Escherichia coli [21]": {"test_system": "Escherichia coli", "test": "Antibacterial activity against Escherichia coli infected in cyclophosphamide treated neutropenic CD1 mouse septicemia model assessed as mouse survival at 20 mg/kg, iv dosed at 1 hr post infection followed by redosing at 5 hrs post infection measured at 96 hrs post infection relative to control", "assay_type": "functional", "method_in_brief": "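Female CD-1 mice were made neutropenic with cyclophosphamide ip, 150 mg/kg on day −4 and 100 mg/kg on day −1. […] Compound was given iv in 3% DMSO/saline at 1 and 5 h postinfection, n = 6 per group. Percent survival was scored at 96 h postinfection.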"}, "Acinetobacter baumannii [22]": {"test_system": "Acinetobacter baumannii", "test": "Antibacterial activity against wild type Acinetobacter baumannii by broth microdilution method", "assay_type": "functional", "method_in_brief": "as §1"}, "Escherichia coli [23]": {"test_system": "Escherichia coli", "test": "Antibacterial activity against beta-lactam resistant Escherichia coli by broth microdilution method", "assay_type": "functional", "details": "Escherichia coli", "method_in_brief": "as §1"}, "Escherichia coli [24]": {"test_system": "Escherichia coli", "test": "Antibacterial activity against multidrug resistant Escherichia coli by broth microdilution method", "assay_type": "functional", "details": "Escherichia coli", "method_in_brief": "as §1"}}}
{"smiles": "Cn1c(CNC2(C)CCC2)cc2cc3c(cc21)CCCc1c-3[nH]c(=O)c(C(=O)O)c1O", "values": [{"measurement": "bioavailability", "setting": "[1]", "result": 65, "unit": "%"}, {"measurement": "Fu", "setting": "[2]", "result": 0.047}, {"measurement": "MIC", "setting": "Acinetobacter baumannii [3]", "result": 0.5, "unit": "µg/mL"}, {"measurement": "MIC", "setting": "Klebsiella pneumoniae", "result": 1, "unit": "µg/mL"}, {"measurement": "Vdss", "setting": "Mus musculus [4]", "result": 7.1, "unit": "L/kg"}, {"measurement": "MIC", "setting": "Acinetobacter baumannii [5]", "result": 1, "unit": "µg/mL"}, {"measurement": "MIC", "setting": "Escherichia coli [6]", "result": 7.8, "unit": "µg/mL"}, {"measurement": "Ratio", "setting": "Escherichia coli [7]", "result": "4 - 16"}, {"measurement": "beta t1/2", "setting": "Mus musculus [8]", "result": 3.1, "unit": "h"}, {"measurement": "MIC", "setting": "Escherichia coli [9]", "result": 1, "unit": "µg/mL"}, {"measurement": "MIC", "setting": "Escherichia coli [10]", "result": 1, "unit": "µg/mL"}, {"measurement": "AUC", "setting": "Mus musculus [11]", "result": 4580, "unit": "ng·h/mL"}]}
{"smiles": "Cn1c(CN2CCCC2)cc2cc3c(cc21)OCCc1c-3[nH]c(=O)c(C(=O)O)c1O", "values": [{"measurement": "MIC50", "setting": "Acinetobacter baumannii [12]", "result": 2, "unit": "µg/mL"}, {"measurement": "MIC90", "setting": "Acinetobacter baumannii [12]", "result": 8, "unit": "µg/mL"}, {"measurement": "MIC", "setting": "Acinetobacter baumannii [12]; read-out: MIC", "result": "0.12 to 16", "unit": "µg/mL"}, {"measurement": "MIC", "setting": "Escherichia coli [13]", "result": 3.1, "unit": "µg/mL"}, {"measurement": "MIC50", "setting": "Acinetobacter baumannii [14]", "result": 2, "unit": "µg/mL"}, {"measurement": "MIC90", "setting": "Acinetobacter baumannii [14]", "result": 8, "unit": "µg/mL"}, {"measurement": "MIC", "setting": "Acinetobacter baumannii [14]; read-out: MIC", "result": "0.12 to 16", "unit": "µg/mL"}, {"measurement": "MIC50", "setting": "Escherichia coli [15]", "result": 0.5, "unit": "µg/mL"}, {"measurement": "MIC90", "setting": "Escherichia coli [15]", "result": 1, "unit": "µg/mL"}, {"measurement": "MIC", "setting": "Escherichia coli [15]; read-out: MIC", "result": "0.25 to 1", "unit": "µg/mL"}, {"measurement": "Fu", "setting": "[2]", "result": 0.18}, {"measurement": "MIC", "setting": "Acinetobacter baumannii [3]", "result": 3.9, "unit": "µg/mL"}, {"measurement": "MIC", "setting": "Klebsiella pneumoniae", "result": 2, "unit": "µg/mL"}, {"measurement": "MIC50", "setting": "Escherichia coli [16]", "result": 0.5, "unit": "µg/mL"}, {"measurement": "MIC90", "setting": "Escherichia coli [16]", "result": 1, "unit": "µg/mL"}, {"measurement": "MIC", "setting": "Escherichia coli [16]; read-out: MIC", "result": "0.25 to 1", "unit": "µg/mL"}, {"measurement": "MIC", "setting": "Acinetobacter baumannii [5]", "result": 7.8, "unit": "µg/mL"}, {"measurement": "MIC", "setting": "Escherichia coli [6]", "result": 3.9, "unit": "µg/mL"}, {"measurement": "Ratio", "setting": "Escherichia coli [7]", "result": "2 - 4"}, {"measurement": "MIC", "setting": "Escherichia coli [9]", "result": 2, "unit": "µg/mL"}, {"measurement": "MIC50", "setting": "Acinetobacter baumannii [17]", "result": 2, "unit": "µg/mL"}, {"measurement": "MIC90", "setting": "Acinetobacter baumannii [17]", "result": 8, "unit": "µg/mL"}, {"measurement": "MIC", "setting": "Acinetobacter baumannii [17]; read-out: MIC", "result": "0.12 to 16", "unit": "µg/mL"}, {"measurement": "MIC50", "setting": "Escherichia coli [18]", "result": 0.5, "unit": "µg/mL"}, {"measurement": "MIC90", "setting": "Escherichia coli [18]", "result": 1, "unit": "µg/mL"}, {"measurement": "MIC50", "setting": "Acinetobacter baumannii [19]", "result": 2, "unit": "µg/mL"}, {"measurement": "MIC90", "setting": "Acinetobacter baumannii [19]", "result": 8, "unit": "µg/mL"}, {"measurement": "MIC", "setting": "Acinetobacter baumannii [19]; read-out: MIC", "result": "0.12 to 16", "unit": "µg/mL"}, {"measurement": "MIC50", "setting": "Acinetobacter baumannii [20]", "result": 2, "unit": "µg/mL"}, {"measurement": "MIC90", "setting": "Acinetobacter baumannii [20]", "result": 8, "unit": "µg/mL"}, {"measurement": "MIC", "setting": "Acinetobacter baumannii [20]; read-out: MIC", "result": "0.12 to 16", "unit": "µg/mL"}, {"measurement": "survival at 20 mg/kg", "setting": "Escherichia coli [21]", "result": 83, "unit": "%"}, {"measurement": "MIC", "setting": "Escherichia coli [10]", "result": 1, "unit": "µg/mL"}, {"measurement": "MIC50", "setting": "Acinetobacter baumannii [22]", "result": 2, "unit": "µg/mL"}, {"measurement": "MIC90", "setting": "Acinetobacter baumannii [22]", "result": 8, "unit": "µg/mL"}, {"measurement": "MIC50", "setting": "Escherichia coli [23]", "result": 0.5, "unit": "µg/mL"}, {"measurement": "MIC90", "setting": "Escherichia coli [23]", "result": 1, "unit": "µg/mL"}, {"measurement": "MIC", "setting": "Escherichia coli [23]; read-out: MIC", "result": "0.25 to 1", "unit": "µg/mL"}, {"measurement": "MIC50", "setting": "Escherichia coli [24]", "result": 0.5, "unit": "µg/mL"}, {"measurement": "MIC90", "setting": "Escherichia coli [24]", "result": 1, "unit": "µg/mL"}, {"measurement": "MIC", "setting": "Escherichia coli [24]; read-out: MIC", "result": "0.25 to 1", "unit": "µg/mL"}]}
